Results of several laboratories.
Protocols differ between the studies behind these lines.
Cell line: OVCAR-8
Effect on: cell growth or viability

| Structure (SMILES) | technique | concentration | time | quantity | result |
| --- | --- | --- | --- | --- | --- |
| COc1cc(-c2ccc(-c3ccc(C(=N)N)nc3)s2)cc(OC)c1OC | SRB | – | – | GI50 | 2.3 µM |
| O=C1Nc2ccccc2C1=NNc1nnc2n1N=C(c1ccccc1)CS2 | SRB | 10 µM | – | inhibition | 41% |
| COc1ccc(-c2ccc(-c3ccc(C(=N)N)nc3)s2)cc1Cl | SRB | – | – | GI50 | 2.6 µM |
| S=C([S][Au-][P+](CCCCCC[P+]([Au-][S]C(=S)n1cccn1)(c1ccccc1)c1ccccc1)(c1ccccc1)c1ccccc1)n1cccn1 | – | – | – | GI50 | 0.696 µM |
| COc1ccc(C(=O)/C=C/c2cccc(Cl)c2)cc1S(N)(=O)=O | SRB | – | 48 h | GI50 | 2.8 µM |
| COc1cccc(Oc2ccccc2NC(=O)CNC(=O)c2cccc3ccccc23)c1 | SRB | – | 48 h | GI50 | 0.692 µM |
| Cc1cc(C)n(C(=S)[S][Au][PH](CCCCCC[PH]([Au][S]C(=S)n2nc(C)cc2C)(c2ccccc2)c2ccccc2)(c2ccccc2)c2ccccc2)n1 | – | – | – | GI50 | 0.597 µM |
| COc1ccc(C(=O)/C=C/c2cccc(Cl)c2Cl)cc1S(N)(=O)=O | SRB | 10 µM | – | inhibition | 164% |
